In article PMC10288510 (Journal of the American Chemical Society, 2023):
Peptide text beside a SMILES is read from it.

Tests used:
[1] = CF assay: carrier-mediated heptaarginine; format: in vitro ADME; conditions: EYPC⊃CF LUVs, 1 μM Trp-Arg7, pEC50 from EC50 in mM, 10% error (SD)
Outline: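 Egg-yolk phosphatidylcholine LUVs (4 μM phospholipid) loaded with self-quenched carboxyfluorescein; efflux read as dequenching (λex 492 nm, λem 517 nm) over time. Carrier added at t = 50 s, Trp-Arg7 (1 μM) at 100 s, Triton X-100 lysis at 600 s for normalisation. Kinetics run across carrier concentrations; normalised traces converted to dose–response curves; Hill fit gives Ymax, EC50 and Ea.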

[2] = CF assay: cargo dose-response with COSAN 2 as carrier; format: in vitro ADME; conditions: for transport of cargo by COSAN 2 (in words): EYPC⊃CF liposomes, 4 μM COSAN 2, pH 7.4; for Et (transport efficiency = Ymax (pEC50)/f, f = 41.8): EYPC vesicles, 4 μM COSAN 2, n.a = no detectable activity, 10% error (SD)

Molecule | transport of cargo by COSAN 2 (in words) [2] | further results
O=C(O)CCCc1ccc2ccc3cccc4ccc1c2c34 [PyBu, pyrenebutyrate] | – | Ea (activator efficiency = Ymax (pEC50)/f, f = 20.6) [1]: 4.8
NCCCC[C@H](NC(=O)[C@H](CCCCN)NC(=O)[C@H](CCCCN)NC(=O)[C@@H](N)Cc1c[nH]c2ccccc12)C(=O)O [Trp-(Lys)3, tryptophan-trilysine] (H-WKKK-OH) | not transported | –
N[C@@H](Cc1c[nH]c2ccccc12)C(=O)NCC(=O)NCC(=O)NCC(=O)NCC(=O)NCC(=O)NCC(=O)O [Trp-Gly6, tryptophan-hexaglysine] (H-WGGGGGG-OH) | not transported | –
NCCCC[C@H](NC(=O)[C@H](CCCCN)NC(=O)[C@H](CCCCN)NC(=O)[C@H](CCCCN)NC(=O)[C@H](CCCCN)NC(=O)[C@H](CCCCN)NC(=O)[C@H](CCCCN)NC(=O)[C@@H](N)Cc1c[nH]c2ccccc12)C(=O)O [Trp-Lys7, tryptophan-heptalysine] (H-WKKKKKKK-OH) | efficient transport | –
CC(C)C[C@H](NC(=O)[C@@H](NC(=O)[C@@H](N)Cc1ccc(O)cc1)[C@@H](C)O)C(=O)N[C@H](C(=O)N[C@H](C(=O)N[C@@H](CCCCN)C(=O)O)C(C)C)[C@@H](C)O [Tyr-Thr-Leu-Thr-Val-Lys, tyrosine-threonine-leucine-threonine-valine-lysine] (H-YTLTVK-OH) | not transported | –
phalloidin | not transported | –
polylysine | – | Et (transport efficiency = Ymax (pEC50)/f, f = 41.8) [2]: 10.0
protamine | – | Et (transport efficiency = Ymax (pEC50)/f, f = 41.8) [2]: 9.0
